Source: paper PMC4340684 (Bioorganic & medicinal chemistry, 2015)

Experiments:
recombinant rat HSL [1] = molecular target: T1, recombinant rat HSL (Rattus norvegicus, UniProt P15304); assay: HSL lipase assay; format: biochemical; details: for times more potent than the corresponding cis isomer: chain lengths of 12–18 carbon atoms
T1 sequence (P15304 1-768 isoform P15304-2): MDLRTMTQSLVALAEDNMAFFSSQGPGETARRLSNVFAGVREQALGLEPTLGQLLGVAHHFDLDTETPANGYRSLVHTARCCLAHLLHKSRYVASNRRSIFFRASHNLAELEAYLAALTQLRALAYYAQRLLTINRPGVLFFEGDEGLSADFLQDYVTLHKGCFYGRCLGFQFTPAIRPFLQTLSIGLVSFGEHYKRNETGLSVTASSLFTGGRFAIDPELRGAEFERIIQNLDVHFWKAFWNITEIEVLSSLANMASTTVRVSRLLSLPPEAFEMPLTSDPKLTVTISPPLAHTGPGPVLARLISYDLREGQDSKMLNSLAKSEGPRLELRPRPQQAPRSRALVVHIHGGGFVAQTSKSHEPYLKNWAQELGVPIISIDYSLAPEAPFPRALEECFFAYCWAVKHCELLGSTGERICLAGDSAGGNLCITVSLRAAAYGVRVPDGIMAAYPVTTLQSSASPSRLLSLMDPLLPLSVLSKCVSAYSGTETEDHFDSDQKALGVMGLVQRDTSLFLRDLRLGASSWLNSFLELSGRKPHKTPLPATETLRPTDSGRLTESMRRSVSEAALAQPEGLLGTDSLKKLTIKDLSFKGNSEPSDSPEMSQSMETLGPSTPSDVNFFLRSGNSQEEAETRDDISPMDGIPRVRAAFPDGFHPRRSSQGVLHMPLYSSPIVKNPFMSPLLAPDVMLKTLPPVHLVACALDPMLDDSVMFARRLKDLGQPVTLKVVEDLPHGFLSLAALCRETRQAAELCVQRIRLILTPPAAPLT

recombinant rat HSL [2] = molecular target: T1, recombinant rat HSL; assay: Determination of rate constants for binding and inactivation of HSL; format: biochemical; details: fit to Eqn 2; no preincubation, 37 °C
Method in brief: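 Baculovirus/Sf9-expressed rat HSL, Ni-NTA purified. Inhibitor in PC/PI (3:1) liposomes with 500 μM triolein plus 3H-triolein; pH 7.4 buffer, 0.2% BSA. Enzyme added directly at 37 °C; samples every 3–5 min for 30 min, 3H-oleate extracted, scintillation counted. Activity–time data at several inhibitor concentrations fit to Eqn 1 (kobs, k−2); normalized activity fit to Eqn 2 (KI, k2).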

SMILES	times more potent than the corresponding cis isomer (recombinant rat HSL [1])	also measured
CCCCCCCCCCCCCCCCO[P@]1(=O)CC[C@@H]2COC(=O)C2=C(C)O1 (racemic) [Cyclipostin P Phosphonate 6a, (±)-(3R(S),5aR(S))-3-(hexadecyloxy)-1-methyl-4,5,5a,6-tetrahydrofuro[3,4-e][1,2]oxaphosphepin-8(3H)-one 3-oxide]		fold less potent than the other bicyclic phosphonate analogs (recombinant rat HSL [1]; vs about 400 nM): about 10 fold
CCCCCCCCCCCC[C@H]1CC[P@@](=O)(OC)OC(C)=C1C(=O)OC [10b]	2–6 times	
CCCCCCCCCCCCCCCC[C@H]1CC[P@@](=O)(OC)OC(C)=C1C(=O)OC [11b]	2–6 times	
CCCCCCCCCCCCCCCCCC[C@H]1CC[P@@](=O)(OC)OC(C)=C1C(=O)OC [12b]	2–6 times	
CCCCCCCCCCCCCCCCO[P@]1(=O)OC[C@@H]2COC(=O)C2=C(C)O1 [Cyclipostin P 4a]		k2 (forward rate constant for inactivation) (recombinant rat HSL [2]): 0.2 min⁻¹
CCCCCCCCCCCCCCCCO[P@]1(=O)OC[C@H]2COC(=O)C2=C(C)O1 [Cyclipostin P 4b]		fold weaker IC50 of the less potent diastereomer vs the more potent diastereomer (recombinant rat HSL [1]): 16 fold
